# Rows were chosen to be rich in hits. Some 6.9% of all compounds tested hit in one or more screens of this group.
# PostGolgi ctrl = inhibits growth of the yeast control strain. efflux-deficient yeast background strain, growth absorbance A615, 16 h. inhibition, % at 10 µM. hit rate 5% among 98,000. AID 738
# Pyk2 oligo antag = antagonists of human Pyk2 oligomerization; Q14289; Q293 cells, Pyk2 FERM NanoBiT luminescence; stronger effect = lower value; z-score (the deposit names both 25 µM and 10 µM); hit rate 0.83% among 99,000;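 active = Z-score of -3 or lower, scaled per plate to the spread of control and sample wells; inactive = z-score above -3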;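 note: negative z-score means lost luminescence so less FERM oligomerization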
# tolC growth inh = E. coli tolC mutant growth inhibition. E. coli BW25113 tolC mutant growth, OD615. growth inhibition, % at 10 µM (by protocol). hit rate 2.2% among 65,000;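 active = growth inhibition at or above a cutoff equal to the mean over every tested compound plus 3 SD, cut at about 60% in these data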;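 note: growth measured after 20 h incubation at 37 °C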
#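 System: E. coli ΔtolC::kan strain BW25113; Buffer or medium: LB broth supplemented with 50 µg/mL kanamycin; Compound: 10 µM final, single dose; Incubation: bacterial growth with compound for 20 h at 37 °C; Signal: A615 absorbance measurement; Evaluation: growth inhibition in percent.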
# PostGolgi yeast = growth inhibition of a yeast mutant, post-Golgi transport screen | post-Golgi transport phenotypic cell assay | inhibition, % at 10 µM | hit rate 0.9% among 98,000 | AID 739;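 note: yeast cells grown in 1536-well plates; yeast grown about 18 h at 30C before absorbance read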
# FAK inh = FAK (human) kinase inhibition; Q05397; biochemical FAK kinase activity assay; inhibition, %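 (tested at 7 µM)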; hit rate 0.84% among 97,000; AID 727; in the data active = inhibition above about 19%;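 note: 0% = DMSO and 100% = reference compound high control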
# Calb biofilm kill = kills Candida albicans biofilms; C. albicans biofilm + clotrimazole, Alamar Blue; inhibition, % at 6 µM; hit rate 0.14% among 85,000;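 active = inhibition above 20%; inactive = inhibition below 20%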;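 note: preformed 24 hr biofilms exposed to compound for 48 hr; 0% = biofilm without compound and 100% = blank killed by clotrimazole plus chlorhexidine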
# Active calls of the source: *; / = not tested or not shown; ! = not active in a repeat. Cut-off read from the data, not from the text of the source, unless noted: active = inhibition above about 30%; inactive = the rest.
SMILES,PostGolgi ctrl,Pyk2 oligo antag,tolC growth inh,PostGolgi yeast,FAK inh,Calb biofilm kill
O=C(c1ccccc1)N1CCCC(c2ccc(Cl)cc2)=N1,17.6,0.07,/,6.9,-5.9,/
O=C(Cc1cccs1)N(Cc1cccs1)C1(C(=O)NC2CCCC2)CCCCC1,17.9,-3.43*,/,-6.5,-0.5,9.9
COc1ccc(-c2nn(-c3ccccc3)cc2/C=N/NC(=O)c2ccc(Br)o2)cc1,14.8,-3.12*,/,1.5,-1.2,/
COc1ccccc1OCc1ccc(C(=O)NCC2CCCO2)o1 (stereo unspecified),8.4,-0.77,/,0.2,-0.3,6.0
COc1ccc(C(=O)Nc2cccc(-c3nnc(-c4ccco4)o3)c2)cc1,30.8*,-2.58,/,0.0,0.8,6.2
CCc1ccc2nc(N3C(=O)C(O)=C(C(=O)c4ccco4)C3c3cccs3)sc2c1 (stereo unspecified),35.7*,0.4,/,-2.6,-10.7,/
CCc1nc(SCC(=O)N2c3ccccc3CC2C)c2c(C)c(C)sc2n1 (stereo unspecified),32.9*,-2.29,/,1.1,-0.1,/
COCC(=O)Nc1ccc(C)c(Cl)c1,-2.6,-0.25,-11.4,17.2,1.9,4.7
Cc1ccc2nc(NC(=O)CCNS(=O)(=O)c3ccc(Br)s3)sc2c1,41.9*,-0.53,53.6,4.2,-1.7,4.5
COc1ccc2c(C)nc(Nc3nc(C)c(C)c(=O)[nH]3)nc2c1,65.6*,-1.6,/,-7.0,5.4,-7.7
Cc1cc(NC(=O)C2C3C(=O)N(Cc4ccc(Cl)cc4)C(C(=O)NC4CCCCC4)C34C=CC2(C)O4)no1 (stereo unspecified),1.5,0.74,/,0.3,-1.5,8.9
CCOC(=O)c1ccc(S(=O)(=O)Nc2cc(C(C)(C)C)no2)cc1,4.6,1.18,8.6,-1.5,-3.6,6.0
CCCN1Cc2cccc(C(=O)Nc3ccc4c(c3)OCCO4)c2C1=O,35.8*,/,8.9,10.8,10.3,6.0
CCc1ccc(NC(=O)Nc2cccs2)cc1,12.4,0.22,30.0,3.9,4.6,-1.6
S=c1nc2ccccc2c2nc(-c3ccccc3)[nH]n12,43.7*,-1.79,22.7,7.3,-5.2,5.6
Cc1ccc2c(c1)c1c3n2CCN(C(=O)CN2CCN(C)CC2)C3CCC1 (stereo unspecified),6.2,0.43,2.1,5.5,/,4.7
CC(=C/c1ccccc1)/C=N/n1c(-c2ccco2)n[nH]c1=S,33.4*,0.03,/,8.6,6.5,/
CN(C)c1ccc(C(=O)OCc2ccccc2)cc1,5.9,1.53,/,-12.5,2.4,42.7*
O=C(O)CCSc1ccc2ccccc2n1,44.1*!,1.93,2.4,0.8,-21.2,6.1
CC(C)c1ccc(C(=O)N(c2ccccn2)C(C)c2ccco2)cc1 (stereo unspecified),5.3,-0.3,/,3.6,5.3,2.7
CC1(C)CC(=O)c2c(nc3ccccc3c2N)C1,29.9,-0.36,10.8,0.0,0.9,/
CC1=NN(C(N)=S)C(=O)C1N=Nc1c(C)cc(C)cc1C (stereo unspecified),32.1*,-0.6,/,10.6,-2.0,5.8
COc1cccc(-c2nnc(NC(=O)c3ccc(S(=O)(=O)N4CC(C)OC(C)C4)cc3)o2)c1 (stereo unspecified),-1.7,-4.13*,98.5*,-3.5,9.1,/
CC(/C=N/n1c(C2CCCCC2)n[nH]c1=S)=C\c1ccccc1,44.2*,-2.62,/,4.2,1.5,/
CC1CCCCC1n1c(=S)[nH]c2ccccc2c1=O (stereo unspecified),53.4*,-1.44,100.0*,7.3,3.7,4.8
SMILES,PostGolgi ctrl,Pyk2 oligo antag,tolC growth inh,PostGolgi yeast,FAK inh,Calb biofilm kill
CCCCOC(=O)CCc1nc2ccccc2[nH]1,-0.6,0.37,5.1,-6.7,-2.4,6.4
O=C(Cn1nc(-c2ccc(Cl)cc2)c2ccccc2c1=O)Nc1cccnc1,11.5,-0.5,/,2.4,-0.8,1.8
O=C(CCn1c(=S)[nH]c2cc3c(cc2c1=O)OCO3)NCCN1CCCC1,/,/,-11.5,/,/,-3.3
O=C(Nc1cccc(-c2csc(-c3ccccc3)n2)c1)c1cccs1,8.6,-0.79,/,2.9,-1.4,4.9
CCC(=O)Nc1nnc(-c2ccco2)o1,2.9,/,-0.3,3.4,7.1,10.2
CCOC(=O)C1=c2/c(=C/c3ccccc3OC)c(N)c(C#N)n2C(=O)C(c2ccccc2OC)S1 (stereo unspecified),-5.2,/,/,-7.6,-0.6,0.4
O=C(NNC1=C(C(=O)C(F)(F)F)CCC1)c1cccc(Cl)c1,7.0,0.45,/,2.9,-3.3,4.3
Cc1cc(N2CCN(C(=O)c3ccco3)CC2)n2nc(C)c(-c3ccccc3)c2n1,97.9*,0.39,5.5,30.9*,-1.9,9.9
CCCCC(=O)Nc1ccc(F)c(Cl)c1,6.7,0.52,10.3,-13.3,0.3,-0.7
N#Cc1nc(COc2ccccc2Cl)oc1N1CCCCCC1,6.8,/,10.2,0.5,2.8,4.2
CCSc1nc2c(sc3nc(C)cc(C)c32)c(=O)[nH]1,42.0*,/,/,-6.8,-2.5,/
CCOC(=O)c1cccc(Nc2nc(-c3cccnc3)nc3ccccc23)c1,67.9*,-3.65*,/,4.1,17.3,/
CC1CN(c2oc(COc3ccc(Cl)cc3Cl)nc2C#N)CC(C)O1 (stereo unspecified),26.9,-0.39,81.3*,-2.8,5.1,3.8
O=C(Nc1ccc(N2CCN(C(=O)c3ccc(Cl)cc3)CC2)cc1)c1ccc(Br)o1,54.1*,0.7,30.8,20.8,9.9,11.5
CC(C)c1nc(N2CCOCC2)c(C#N)c2c1CCCC2,10.5,-0.43,64.9*,-4.8,0.9,1.7
COc1ccc(S(=O)(=O)N2CCC(C(=O)N3CCc4ccccc4C3)CC2)cc1Cl,48.7*,-0.7,/,-2.2,2.4,3.8
Cc1ccc2c(c1)N(CC(=O)NC1CCCc3ccccc31)C(=O)CO2 (stereo unspecified),34.3*,-0.76,-16.0,-2.3,3.2,8.2
CCN(CC)c1ccc(C2NCC(c3ccc([N+](=O)[O-])cc3)O2)cc1 (stereo unspecified),/,-3.16*,/,/,-0.1,6.2
Cc1cc(C)c(S(=O)(=O)c2ccccc2C)c(Oc2ccccc2)n1,30.2*,-0.31,/,3.5,0.7,/
COc1cc(NS(=O)(=O)c2ccc(C)c(C)c2)c(OC)cc1Cl,46.9*,-1.6,/,-6.8,0.2,7.5
Cc1cc(Oc2ccc(C#N)cc2)nc(NCc2ccccc2)n1,30.7*,0.14,/,4.3,8.3,-6.1
CCN(C1CCCCC1)S(=O)(=O)c1ccc(OC)c(C)c1,35.5*,-1.19,91.9*,14.5,0.6,4.2
Cc1ccccc1C(=O)N1CCc2cc(-c3nc(NC(=O)Cc4ccc5c(c4)OCO5)sc3C)ccc21,/,-0.37,/,/,/,/
CCCOc1ccccc1C1NC(=O)NC(C)=C1C(=O)OCCOC(C)C (stereo unspecified),-8.2,0.64,11.9,-4.1,-1.8,7.7
COc1ccc(-c2nc3c(=O)n(C)c(=O)[nH]c3n2CCc2ccccc2)cc1,-1.0,-0.58,-4.0,1.1,-4.4,6.8
CCOC(=O)C1=C(CSc2nc(-c3ccccc3)ccc2C#N)OC(N)=C(C#N)C1c1ccccc1 (stereo unspecified),8.8,-0.46,/,-13.8,1.2,1.9
Cc1c(/C=N/NC(=O)c2ccc3c(c2)OCO3)cnn1C,6.4,-0.12,/,3.7,-7.3,/
CN1/C(=C/C2CC(=O)NC2=O)C(C)(C)c2ccccc21 (stereo unspecified),-0.5,0.12,/,44.8*,7.8,2.6

# Screens (PubChem)
